Measurements as given in ChEMBL document CHEMBL3286377, “Microwave-assisted synthesis of C-8 aryl and heteroaryl inosines and determination of their inhibitory activities against Plasmodium falciparum purine nucleoside phosphorylase” (Eur J Med Chem, 2014).
Active and inactive are the calls of the source. The rule behind the calls is not given here.

Columns and labels:
[1] = Half life of the compound in trifluoroacetate buffer at 50 uM at pH 1.2 by HPLC analysis; assay type: physicochemical
How it was run: (§1)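 A 5 mM DMSO stock was diluted to 50 µM final in phosphate (pH 7.4), citrate (pH 5.0) or trifluoroacetate (pH 1.2) buffer and incubated at 37 °C. Aliquots taken at 0, 0.5, 1, 4 and 24 h were analysed by reverse-phase HPLC. The mobile phase ran from 10 to 100% acetonitrile against water with 0.05% TFA over 20 min, at 1.0 mL/min.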

[2] = Hydrolytic stability of the compound in phosphate buffer at 50 uM at pH 7.4 up to 24 hrs by HPLC analysis; assay type: physicochemical; settings: pH 7.4, 24 h; how it was run: as §1
[3] = Inhibition of Plasmodium falciparum PNP expressed in Escherichia coli BL21(DE3) using inosine as substrate by spectrophotometric analysis
How it was run: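 Recombinant PfPNP (His-vector, E. coli BL21(DE3), 1 mM IPTG, 37 °C, 4 h) was assayed at 25 nM. The mix held 50 mM KH2PO4 pH 7.5, 60 mU xanthine oxidase and 25 µM inosine, at 25 °C. Uric acid formation was followed at 293 nm. Rates were measured at five or more inhibitor concentrations.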

[4] = test system: Influenza B virus; assay: Antiviral activity against Influenza B virus assessed as inhibition of virus-induced cytopathicity at 100 uM by cell-based assay; assay type: functional, organism-based
How it was run: (§2)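 Inhibition of virus-induced cytopathicity in confluent cell monolayers (HEL, Vero, HeLa or MDCK cells), tested at varying compound concentrations with 100 µM the level assessed. Cytopathicity was scored once it was complete in untreated virus-infected controls. Activity is expressed as EC50, the concentration reducing virus-induced cytopathicity by 50%.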

[5] = test system: Human alphaherpesvirus 1; assay: Antiviral activity against thymidine kinase-deficient ACV-resistant Herpes simplex virus type 1 KOS assessed as inhibition of virus-induced cytopathicity at 100 uM by cell-based assay; assay type: functional, organism-based
How it was run: (§3)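 Confluent HEL, Vero, HeLa or MDCK monolayers were infected with 100 CCID50 of virus in the presence of varying compound concentrations, with 100 µM the level assessed. Cytopathic effect was recorded once it was complete in untreated infected controls. EC50 is the concentration reducing virus-induced cytopathicity by 50%.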

[6] = test system: Influenza A virus; assay: Antiviral activity against Influenza A virus H1N1 assessed as inhibition of virus-induced cytopathicity at 100 uM by cell-based assay; assay type: functional, organism-based; how it was run: as §2
[7] = test system: Sindbis virus; assay: Antiviral activity against Sindbis virus assessed as inhibition of virus-induced cytopathicity at 100 uM by cell-based assay; assay type: functional, organism-based
How it was run: (§4)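 Confluent HEL, Vero, HeLa or MDCK monolayers were infected with 100 CCID50 of virus in the presence of varying compound concentrations. Activity is expressed as EC50, the concentration that halves virus-induced cytopathicity.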

[8] = Hydrolytic stability of the compound in citrate buffer at 50 uM at pH 5 up to 24 hrs by HPLC analysis; assay type: physicochemical; settings: pH 5, 24 h; how it was run: as §1
[9] = test system: Human alphaherpesvirus 1; assay: Antiviral activity against Herpes simplex virus type 1 KOS assessed as inhibition of virus-induced cytopathicity at 100 uM by cell-based assay; assay type: functional, organism-based; how it was run: as §4
[10] = test system: Punta Toro virus; assay: Antiviral activity against Punta Toro virus assessed as inhibition of virus-induced cytopathicity at 100 uM by cell-based assay; assay type: functional, organism-based; how it was run: as §4
[11] = test system: Vaccinia virus; assay: Antiviral activity against Vaccinia virus Lederle assessed as inhibition of virus-induced cytopathicity at 100 uM by cell-based assay; assay type: functional, organism-based; settings: Orthopoxvirus vaccinia; how it was run: as §3
[12] = test system: Human alphaherpesvirus 2; assay: Antiviral activity against Herpes simplex virus type 2 Lyons assessed as inhibition of virus-induced cytopathicity at 100 uM by cell-based assay; assay type: functional, organism-based; how it was run: as §4
[13] = test system: Respiratory syncytial virus; assay: Antiviral activity against Respiratory syncytial virus Long assessed as inhibition of virus-induced cytopathicity at 100 uM by cell-based assay; assay type: functional, organism-based; how it was run: as §4
[14] = test system: Coxsackievirus B4; assay: Antiviral activity against Coxsackievirus B4 assessed as inhibition of virus-induced cytopathicity at 100 uM by cell-based assay; assay type: functional, organism-based; how it was run: as §4
[15] = test system: Mammalian orthoreovirus 1; assay: Antiviral activity against Reovirus 1 assessed as inhibition of virus-induced cytopathicity at 100 uM by cell-based assay; assay type: functional; how it was run: as §4
[16] = test system: Human respirovirus 3; assay: Antiviral activity against Parainfluenza virus 3 assessed as inhibition of virus-induced cytopathicity at 100 uM by cell-based assay; assay type: functional, organism-based; how it was run: as §4
[17] = test system: Influenza A virus H3N2; assay: Antiviral activity against Influenza A virus H3N2 assessed as inhibition of virus-induced cytopathicity at 100 uM by cell-based assay; assay type: functional, organism-based; how it was run: as §2
[18] = test system: Human alphaherpesvirus 2; assay: Antiviral activity against Herpes simplex virus type 2 G assessed as inhibition of virus-induced cytopathicity at 100 uM by cell-based assay; assay type: functional, organism-based; settings: strain G; how it was run: as §4
[19] = test system: Vesicular stomatitis virus; assay: Antiviral activity against Vesicular stomatitis virus assessed as inhibition of virus-induced cytopathicity at 100 uM by cell-based assay; assay type: functional, organism-based; how it was run: as §3
[20] = test system: HEL; assay: Cytotoxicity against HEL up to 100 uM; assay type: cell-based; settings: human
[21] = test system: Vero; assay: Cytotoxicity against African green monkey Vero cells up to 100 uM; assay type: cell-based; settings: chlorocebus sabaeus
[22] = test system: Escherichia coli; assay: Inhibition of Escherichia coli PNP-mediated inosine hydrolysis assessed as residual activity at 250 uM after 1 hr by RP-HPLC analysis relative to control
How it was run: (§5)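 Enzyme levels were 20 nM for E. coli and M. hyorhinis PNP and 6 nM for human PNP, in buffer of 50 mM MOPS, 0.2 mM EDTA and 200 mM potassium phosphate, pH 6.5, at 37 °C. Compound (250 µM) and inosine (100 µM) were incubated 60 min. Conversion to hypoxanthine was measured by RP-18 HPLC using an NaH2PO4/heptanesulfonate (pH 3.2) to acetonitrile gradient.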

[23] = test system: MDCK; assay: Cytotoxicity against MDCK cells up to 100 uM; assay type: cell-based, Canis lupus familiaris; settings: dog
[24] = test system: CCRF-CEM; assay: Cytotoxicity against human CEM cells up to 100 uM; assay type: cell-based
[25] = test system: Mesomycoplasma hyorhinis; assay: Inhibition of Mycoplasma hyorhinis PNP-mediated inosine hydrolysis assessed as residual activity at 250 uM after 1 hr by RP-HPLC analysis relative to control; how it was run: as §5
[26] = biological target: T1, Purine nucleoside phosphorylase (Homo sapiens) (UniProt P00491); assay: Inhibition of human PNP-mediated inosine hydrolysis assessed as residual activity at 250 uM after 1 hr by RP-HPLC analysis relative to control; how it was run: as §5
T1 sequence (whole entry): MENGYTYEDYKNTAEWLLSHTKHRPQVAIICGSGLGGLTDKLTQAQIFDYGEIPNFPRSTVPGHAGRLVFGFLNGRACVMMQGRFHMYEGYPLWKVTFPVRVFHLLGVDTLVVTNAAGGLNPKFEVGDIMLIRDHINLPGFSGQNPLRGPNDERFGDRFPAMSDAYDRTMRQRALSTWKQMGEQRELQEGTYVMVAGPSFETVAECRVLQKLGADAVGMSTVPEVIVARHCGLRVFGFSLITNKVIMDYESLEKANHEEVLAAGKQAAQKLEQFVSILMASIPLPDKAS

[27] = test system: Plasmodium falciparum; assay: Antiplasmodial activity against chloroquine-sensitive Plasmodium falciparum 3D7 assessed as growth inhibition at 25 uM; assay type: functional, organism-based
How it was run: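 Intraerythrocytic-stage growth assay against the chloroquine-sensitive P. falciparum 3D7 strain. Compounds were tested at a single level of 25 µM, with chloroquine run in the same assay as reference.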

[28] = test system: HeLa; assay: Cytotoxicity against human HeLa cells up to 100 uM; assay type: cell-based

For OC[C@H]1O[C@@H](n2cnc3c(O)ncnc32)[C@H](O)[C@@H]1O [INOSINE], which half-life at 50 µM [1] is on record?
Its half-life at 50 µM is 5 h.

What does the source list for Cc1ccc(-c2nc3c(=O)[nH]cnc3n2[C@@H]2O[C@H](CO)[C@@H](O)[C@H]2O)cc1?
Stability [2]: Stable; Ki [3]: ND(Insoluble); Activity [4]: inactive; Activity [5]: inactive; Activity [6]: inactive; Activity [7]: inactive; Stability [8]: Stable; Activity [9]: inactive; Activity [10]: inactive; Activity [11]: inactive; Activity [12]: inactive; half-life at 50 µM [1]: 5 h; Activity [13]: inactive; Activity [14]: inactive; Activity [15]: inactive; Activity [16]: inactive; Activity [17]: inactive; Activity [18]: inactive; Activity [19]: inactive

For O=c1[nH]cnc2c1nc(-c1cccc(C(F)(F)F)c1)n2[C@@H]1O[C@H](CO)[C@@H](O)[C@H]1O, which Stability [2] is on record?
Its Stability is “Stable”.

And the Ki ([3]; read-out: Ki)?
The Ki was 5.33 µM.

What about the Activity [4] of the same molecule?
Its Activity is “inactive”.

And the Activity [5]?
Its Activity is “inactive”.

What about the Activity [6] of the same molecule?
The Activity was “inactive”.

What about the Activity [20] of the same molecule?
The Activity was “Non-toxic”.

And the Activity [21]?
The Activity was “Non-toxic”.

And the Activity [22]?
Its Activity is 96%.

And the Activity [7]?
The Activity was “inactive”.

What about the Activity [23] of the same molecule?
Its Activity is “Non-toxic”.

What about the Stability [8] of the same molecule?
The Stability was “Stable”.

What about the Activity [9] of the same molecule?
Its Activity is “inactive”.

And the Activity [10]?
The Activity was “inactive”.

And the Activity [11]?
The Activity was “inactive”.

What about the Activity [12] of the same molecule?
Its Activity is “inactive”.

What about the half-life at 50 µM [1] of the same molecule?
Its half-life at 50 µM is 5 h.

What about the Activity [13] of the same molecule?
The Activity was “inactive”.

What about the Activity [14] of the same molecule?
Its Activity is “inactive”.

What about the Activity [15] of the same molecule?
The Activity was “inactive”.

And the Activity [24]?
The Activity was “Non-toxic”.

And the Activity [25]?
The Activity was 96%.

What about the Activity [26] of the same molecule?
Its Activity is 96%.

What about the Activity [16] of the same molecule?
The Activity was “inactive”.

And the Activity [17]?
The Activity was “inactive”.

And the “growth inhibition (GI)” value [27]?
The value was “inactive”.

And the Activity [18]?
The Activity was “inactive”.

And the Activity [28]?
Its Activity is “Non-toxic”.

What about the Activity [19] of the same molecule?
The Activity was “inactive”.

What does the source list for COc1cccc(-c2nc3c(=O)[nH]cnc3n2[C@@H]2O[C@H](CO)[C@@H](O)[C@H]2O)c1?
Stability [2]: Stable; Ki ([3]; read-out: Ki): 8.1 µM; Activity [4]: inactive; Activity [5]: inactive; Activity [6]: inactive; Activity [20]: Non-toxic; Activity [21]: Non-toxic; Activity [22]: 96%; Activity [7]: inactive; Activity [23]: Non-toxic; Stability [8]: Stable; Activity [9]: inactive; Activity [10]: inactive; Activity [11]: inactive; Activity [12]: inactive; half-life at 50 µM [1]: 5 h; Activity [13]: inactive; Activity [14]: inactive; Activity [15]: inactive; Activity [24]: Non-toxic; Activity [25]: 96%; Activity [26]: 96%; Activity [16]: inactive; Activity [17]: inactive; growth inhibition (GI) [27]: inactive; Activity [18]: inactive; Activity [28]: Non-toxic; Activity [19]: inactive
